Reference: ChEMBL document CHEMBL1914423, “New imidazo[2,1-b]thiazole derivatives: synthesis, in vitro anticancer evaluation, and in silico studies” (Eur J Med Chem, 2011)

Tests used:
[1] = Antiproliferative activity against human A375P cells after 48 hrs by MTT assay; format: functional, cell-based
How it was run: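 A375P cells in DMEM with 10% FBS at 37 °C, 5% CO2. Seeded at 5×10³ cells/well, held 24 h, then treated with 12-point 3-fold serial dilutions for 48 h. Viability by MTT reduction. IC50 values are means of triplicate experiments.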

[2] = test system: HL-60(TB); assay: Anticancer activity against human HL-60(TB) cells assessed as cell growth at 10^-5 M after 48 hrs by SRB assay; format: functional; conditions: HL-60, 48 h, read-out: Activity
How it was run: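 NCI-60 single-dose screen. Cells in RPMI 1640 with 5% FBS and 2 mM L-glutamine were plated at 5000–40,000 cells/well and preincubated 24 h at 37 °C before one compound concentration. Time-zero plates were TCA-fixed at drug addition. For suspension cells, settled cells were fixed with cold TCA, then SRB-stained and read at 515 nm. Percent growth was calculated from time-zero, control and treated absorbances.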

[3] = test system: MOLT-4; assay: Anticancer activity against human MOLT4 cells assessed as cell growth at 10^-5 M after 48 hrs by SRB assay; format: functional; conditions: MOLT-4, 48 h, read-out: Activity
[4] = test system: SR; assay: Anticancer activity against human SR cells assessed as cell growth at 10^-5 M after 48 hrs by SRB assay; format: functional; conditions: read-out: Activity
How it was run: (§1)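 NCI-60 single-dose screen: cells in RPMI 1640 with 5% FBS and 2 mM L-glutamine, plated at 5000–40,000 cells/well by doubling time, and preincubated 24 h at 37 °C. Compound given at one concentration from DMSO stock. Cells TCA-fixed and SRB-stained, absorbance at 515 nm. Percent growth relative to time-zero and untreated controls; inhibition % = 100 − growth %.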

[5] = test system: EKVX; assay: Anticancer activity against human EKVX cells assessed as cell growth at 10^-5 M after 48 hrs by SRB assay; format: functional; conditions: read-out: Activity
How it was run: (§2)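 NCI-60 single-dose screen at one concentration. Cells grown in RPMI 1640 with 5% FBS and 2 mM L-glutamine, plated at 5000–40,000 cells/well, and pre-incubated 24 h at 37 °C in 5% CO2 before DMSO-dissolved drug was added. Cells fixed with TCA, SRB-stained, absorbance read at 515 nm. Percent growth calculated against time-zero and untreated control plates.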

[6] = test system: HOP-92; assay: Anticancer activity against human HOP92 cells assessed as cell growth at 10^-5 M after 48 hrs by SRB assay; format: functional; conditions: HOP-92, 48 h, read-out: Activity; how it was run: as §2
[7] = test system: NCI-H226; assay: Anticancer activity against human NCI-H226 cells assessed as cell growth at 10^-5 M after 48 hrs by SRB assay; format: functional; conditions: NCI-H226, 48 h, read-out: Activity
[8] = test system: NCI-H322M; assay: Anticancer activity against human NCI-H322M cells assessed as cell growth at 10^-5 M after 48 hrs by SRB assay; format: functional; conditions: read-out: Activity
[9] = test system: HCT-116; assay: Anticancer activity against human HCT116 cells assessed as cell growth at 10^-5 M after 48 hrs by SRB assay; format: functional; conditions: HCT-116, 48 h, read-out: Activity; how it was run: as §2
[10] = test system: HT-29; assay: Anticancer activity against human HT-29 cells assessed as cell growth at 10^-5 M after 48 hrs by SRB assay; format: functional; conditions: HT-29, 48 h, read-out: Activity; how it was run: as §2
[11] = test system: SW-620; assay: Anticancer activity against human SW620 cells assessed as cell growth at 10^-5 M after 48 hrs by SRB assay; format: functional; conditions: SW-620, 48 h, read-out: Activity; how it was run: as §1
[12] = test system: SF-268; assay: Anticancer activity against human SF268 cells assessed as cell growth at 10^-5 M after 48 hrs by SRB assay; format: functional; conditions: SF-268, 48 h, read-out: Activity
[13] = test system: SF-295; assay: Anticancer activity against human SF295 cells assessed as cell growth at 10^-5 M after 48 hrs by SRB assay; format: functional; conditions: SF-295, 48 h, read-out: Activity
[14] = test system: SNB-19; assay: Anticancer activity against human SNB19 cells assessed as cell growth at 10^-5 M after 48 hrs by SRB assay; format: functional; conditions: SNB-19, 48 h, read-out: Activity
[15] = test system: LOX IMVI; assay: Anticancer activity against human LOXIMVI cells assessed as cell growth at 10^-5 M after 48 hrs by SRB assay; format: functional; conditions: read-out: Activity; how it was run: as §2
[16] = test system: M14; assay: Anticancer activity against human M14 cells assessed as cell growth at 10^-5 M after 48 hrs by SRB assay; format: functional; conditions: M14, 48 h, read-out: Activity; how it was run: as §2
[17] = test system: SK-MEL-2; assay: Anticancer activity against human SK-MEL-2 cells assessed as cell growth at 10^-5 M after 48 hrs by SRB assay; format: functional; conditions: SK-MEL-2, 48 h, read-out: Activity
[18] = test system: SK-MEL-5; assay: Anticancer activity against human SK-MEL-5 cells assessed as cell growth at 10^-5 M after 48 hrs by SRB assay; format: functional; conditions: SK-MEL-5, 48 h, read-out: Activity
[19] = test system: UACC-62; assay: Anticancer activity against human UACC62 cells assessed as cell growth at 10^-5 M after 48 hrs by SRB assay; format: functional; conditions: UACC-62, 48 h, read-out: Activity; how it was run: as §1
[20] = test system: OVCAR-4; assay: Anticancer activity against human OVCAR4 cells assessed as cell growth at 10^-5 M after 48 hrs by SRB assay; format: functional; conditions: OVCAR-4, 48 h, read-out: Activity
[21] = test system: OVCAR-5; assay: Anticancer activity against human OVCAR5 cells assessed as cell growth at 10^-5 M after 48 hrs by SRB assay; format: functional; conditions: OVCAR-5, 48 h, read-out: Activity
[22] = test system: ACHN; assay: Anticancer activity against human ACHN cells assessed as cell growth at 10^-5 M after 48 hrs by SRB assay; format: functional; conditions: read-out: Activity; how it was run: as §2
[23] = test system: CAKI-1; assay: Anticancer activity against human Caki1 cells assessed as cell growth at 10^-5 M after 48 hrs by SRB assay; format: functional; conditions: CAKI-1, 48 h, read-out: Activity; how it was run: as §2
[24] = test system: UO-31; assay: Anticancer activity against human UO31 cells assessed as cell growth at 10^-5 M after 48 hrs by SRB assay; format: functional; conditions: UO-31, 48 h, read-out: Activity; how it was run: as §1
[25] = test system: PC-3; assay: Anticancer activity against human PC3 cells assessed as cell growth at 10^-5 M after 48 hrs by SRB assay; format: functional; conditions: PC-3, 48 h, read-out: Activity
[26] = test system: MCF7; assay: Anticancer activity against human MCF7 cells assessed as cell growth at 10^-5 M after 48 hrs by SRB assay; format: functional; conditions: MCF7, 48 h, read-out: Activity; how it was run: as §2
[27] = test system: MDA-MB-231; assay: Anticancer activity against human MDA-MB-231 cells assessed as cell growth at 10^-5 M after 48 hrs by SRB assay; format: functional; conditions: MDA-MB-231, 48 h, read-out: Activity; how it was run: as §2
[28] = test system: BT-549; assay: Anticancer activity against human BT549 cells assessed as cell growth at 10^-5 M after 48 hrs by SRB assay; format: functional; conditions: BT-549, 48 h, read-out: Activity; how it was run: as §2
[29] = test system: T47D; assay: Anticancer activity against human T47D cells assessed as cell growth at 10^-5 M after 48 hrs by SRB assay; format: functional; conditions: read-out: Activity; how it was run: as §1
[30] = test system: MDA-MB-468; assay: Anticancer activity against human MDA-MB-468 cells assessed as cell growth at 10^-5 M after 48 hrs by SRB assay; format: functional; conditions: MDA-MB-468, 48 h, read-out: Activity

Compound	IC50 [1] [µM]	growth at 10 µM [2] [%]	growth at 10 µM [3] [%]	growth at 10 µM [4] [%]	growth at 10 µM [5] [%]	growth at 10 µM [6] [%]	growth at 10 µM [7] [%]	growth at 10 µM [8] [%]	growth at 10 µM [9] [%]	growth at 10 µM [10] [%]	growth at 10 µM [11] [%]	growth at 10 µM [12] [%]	growth at 10 µM [13] [%]	growth at 10 µM [14] [%]	growth at 10 µM [15] [%]	growth at 10 µM [16] [%]	growth at 10 µM [17] [%]	growth at 10 µM [18] [%]	growth at 10 µM [19] [%]	growth at 10 µM [20] [%]	further results
COc1cccc(-c2nc3sccn3c2-c2ccnc(NCCNC(=O)c3ccccc3O)n2)c1	7.5	99.5	59.1	95	98.9	75.5	97.7	95.6	69.7	96.4	119	93.6	101	118	68.5	46.9	80.7	48.6	36.8	116	growth at 10 µM [21]: 112%; growth at 10 µM [22]: 62%; growth at 10 µM [23]: 68.8%; growth at 10 µM [24]: 48.6%; growth at 10 µM [25]: 62.8%; growth at 10 µM [26]: 88.5%; growth at 10 µM [27]: 89.4%; growth at 10 µM [28]: 81.6%; growth at 10 µM [29]: 60.1%; growth at 10 µM [30]: 102%
COc1cccc(-c2nc3sccn3c2-c2ccnc(NCCNC(=O)c3cccc(C(F)(F)F)c3)n2)c1	4.8	83.6	48	63.2	76.2	106	87.5	102	56.9	49.8	103	71	54.2	102	54.7	46.5	77	48.4	30.1	89	growth at 10 µM [21]: 97.8%; growth at 10 µM [22]: 49.5%; growth at 10 µM [23]: 50.6%; growth at 10 µM [24]: 39.5%; growth at 10 µM [25]: 55%; growth at 10 µM [26]: 78.8%; growth at 10 µM [27]: 77.6%; growth at 10 µM [28]: 78.1%; growth at 10 µM [29]: 46.7%; growth at 10 µM [30]: 71.1%
COc1cccc(-c2nc3sccn3c2-c2ccnc(NCCNC(=O)c3cc(C(F)(F)F)cc(C(F)(F)F)c3)n2)c1	> 10	131	67.6	78.1	84.4	38.5	102	95.5	69.1	69.8	119	82.5	94.5	99.2	92.5	79.3	81.8	75	70.3	103	growth at 10 µM [21]: 101%; growth at 10 µM [22]: 88.2%; growth at 10 µM [23]: 85.9%; growth at 10 µM [24]: 61.2%; growth at 10 µM [25]: 49.5%; growth at 10 µM [26]: 72.5%; growth at 10 µM [27]: 82.9%; growth at 10 µM [28]: 86.2%; growth at 10 µM [29]: 77%; growth at 10 µM [30]: 95.6%
